# How the values were obtained:
# [1] = Second-order rate constant for acyl-interchange reactions between glutathione and the compound; type: ADME
# In short: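 Cell-free reaction with glutathione in 0.1 M potassium phosphate, pH 7.5, 5% ethanol, 25 °C. Under pseudo-first-order conditions (≥10-fold glutathione excess), derived from the first-order loss of reactants followed spectrophotometrically. For the slow ester analogue, taken instead from the initial rate of product appearance (~0.1% reaction) with 15-fold glutathione excess, followed by reverse-phase HPLC.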
# L1210 [2] = test: Concentration producing 50% growth inhibition of L1210 cells; type: functional; conditions: Mus musculus
# In short: (§1)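 Murine L1210 leukemia cells (NCI tumor repository) in log phase, kept in RPMI 1640 with […], 10% heat-inactivated fetal calf serum and gentamycin (10 µg/mL), 37 °C, 5% CO2. Seeded at 5000 cells/well with at least five drug levels in triplicate. Fresh drug added every 12 h. Cell density counted by Coulter Counter after 48 h. Percentage growth taken against time-zero and no-drug counts. Values interpolated from dose-response curves; mean and SD of three experiments on different days.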
# L1210 [3] = test: Concentration required to kill 50% L1210 cells; type: ADME, cell-based; conditions: mouse
# In short: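 Mouse L1210 leukemia cells in log growth, RPMI 1640 with 10% heat-inactivated fetal calf serum and gentamycin (10 µg/mL), 37 °C, 5% CO2. Seeded at 5000 cells/well with at least five drug levels in triplicate. Fresh drug added every 12 h. Cell density counted by Coulter Counter after 48 h, viability by trypan blue. LC50 (50% cell killing) interpolated from dose-response curve; three experiments on different days.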
# L1210 [4] = test: Rate constant from the plots of initial rates of disappearance of the drug inside L1210 cells versus extracellular concentration of prodrug.; type: functional, Mus musculus; conditions: in the assay text read “appearance” for “disappearance”
# In short: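 L1210 suspensions (~1.5 × 10^6 cells/mL) in RPMI 1640/10% heat-inactivated FCS with gentamycin, 37 °C, were given fixed prodrug levels. Aliquots taken over time were spun through silicone oil. Pellets were extracted with 70% ethanol and the glutathione conjugate was measured by C18 reverse-phase HPLC at 260 nm against standard curves. The constant is the slope of initial intracellular appearance rate versus extracellular prodrug concentration.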
# L1210 [5] = test: Concentration producing 100% tumor growth inhibition of L1210 cells; type: functional; conditions: Mus musculus; in short: as §1
Compound,k2 [1],GI50 (L1210 [2]),LC50 (L1210 [3]),Rate constant (L1210 [4]),TGI (L1210 [5])
CC[S+]([O-])C(=O)N(C)O (stereo unspecified),9.83 M⁻¹ s⁻¹,,,,
CCSC(=O)N(O)c1ccc(Cl)cc1,5.83e-06 M⁻¹ s⁻¹,,,,
CC[S+]([O-])C(=O)N(C)c1ccc(Cl)cc1 (stereo unspecified),2.33 M⁻¹ s⁻¹,,,,
Cl.NC(CCC(=O)NC(CSC(=O)N(O)c1ccc(Cl)cc1)C(=O)NCC(=O)OC1CCCC1)C(=O)OC1CCCC1 (stereo unspecified),,3.4 µM,8.3 µM,0.59 min⁻¹,5.3 µM
CC[S+]([O-])C(=O)N(O)c1ccc(Cl)cc1 (stereo unspecified),30.7 M⁻¹ s⁻¹,0.5 µM,13 µM,1.41 min⁻¹,3.9 µM
CCOC(=O)CNC(=O)C(CSC(=O)N(O)c1ccc(Cl)cc1)NC(=O)CCC(N)C(=O)OCC.Cl (stereo unspecified),,7 µM,54 µM,0.1 min⁻¹,27 µM
